# Assay outcomes deposited in PubChem BioAssay by The Scripps Research Institute Molecular Screening Center.
# SF1 activator: activates the human nuclear receptor SF-1. activation, % at 10 µM. AID 522. 65,000 tested, 1.9% active. Q13285. CHO-K1 Gal4-SF-1 LBD luciferase reporter; % increase over DMSO SF-1-specific signal;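 active = activation above the mean activation of all tested compounds plus 3 SD, cut at about 50% in these data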
# Target sequence (Q13285 whole entry, looked up, the tested form may be a part): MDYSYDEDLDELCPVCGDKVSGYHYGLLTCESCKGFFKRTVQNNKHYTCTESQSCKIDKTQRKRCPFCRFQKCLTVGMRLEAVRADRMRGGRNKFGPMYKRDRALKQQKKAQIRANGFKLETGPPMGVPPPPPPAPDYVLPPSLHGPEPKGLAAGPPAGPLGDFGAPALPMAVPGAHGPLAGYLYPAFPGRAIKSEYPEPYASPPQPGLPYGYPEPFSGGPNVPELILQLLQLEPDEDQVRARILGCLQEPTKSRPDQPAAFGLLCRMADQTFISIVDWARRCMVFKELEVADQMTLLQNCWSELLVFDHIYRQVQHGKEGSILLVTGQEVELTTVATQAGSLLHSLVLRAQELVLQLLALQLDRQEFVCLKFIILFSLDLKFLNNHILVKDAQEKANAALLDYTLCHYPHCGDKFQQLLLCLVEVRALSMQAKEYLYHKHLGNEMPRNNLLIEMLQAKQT
#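 Assay system: CHO-K1 cells co-transfected with Gal4 DBD–human SF-1 LBD, 5xGal4 luciferase reporter; doses: 10 µM only; incubation: 20 h compound exposure at 37 °C after 1 h cell settling; signal: luciferase light emission; evaluation: percent activation versus DMSO; repeats: one test per compound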
# PKA kinase inh: inhibitors of human protein kinase A; 65,000 tested, 0.1% active; AID 524; PKA Kemptide phosphorylation, Kinase-Glo ATP luminescence; inhibition, % at 6 µM;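 active = inhibition above the screen-wide mean inhibition plus 3 SD, cut at about 21% in these data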
# MMP-13 inhibitor: inhibitors of human MMP13 | MMP-13 fTHP FRET cleavage, Mca fluorescence | AID 570 | P45452 | inhibition, % at 4 µM | 65,000 tested, 0.07% active;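 active = inhibition above the mean of compound-free control plate wells plus 3 SD, cut at about 14% in these data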;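 note: 0% = DMSO wells and 100% = wells with reference MMP-13 inhibitor after basal subtraction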
# JNK3 inh: JNK3 (human) kinase inhibition; inhibition, % at 8 µM; 60,000 tested, 0.61% active; P53779; AID 746; purified JNK3 kinase activity, HTS; in the data active = inhibition above about 17%;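 note: 0% = DMSO and 100% = reference inhibitor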
# RORA act: activators of human nuclear receptor RORA; AID 560; activation, % at 10 µM; P35398; CHO-K1 Gal4-RORA LBD luciferase reporter, luminescence; percent increase over mock-subtracted basal signal; 65,000 tested, 1.5% active;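 active = activation above the mean of all tested compounds plus 3 SD, cut at about 49% in these data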;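 note: 0% = DMSO-treated RORA cells and 100% = added signal equal to DMSO minus mock-transfected cells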
# ROCK2 inh: inhibitors of human Rho kinase 2 | O75116 | purified ROCK2, Kinase-Glo ATP depletion luminescence | inhibition, % at 6 µM | 60,000 tested, 0.35% active;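 active = inhibition above the screen-wide mean inhibition plus 3 SD, cut at about 18% in these data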;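 note: plate controls were DMSO wells for no effect and Y-27632 control wells after no-enzyme background subtraction for full effect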
# Active calls of the source: *; / = no result shown. An excerpt weighted towards active compounds, which were near 3.4% of everything screened.
SMILES,SF1 activator,PKA kinase inh,MMP-13 inhibitor,JNK3 inh,RORA act,ROCK2 inh
Cc1cc(N)c(-n2cc3c(=O)n(C)c(=O)n(C)c3c2)cc1C,30,6,-11,6,54*,8
CCOC(=O)N1CCN(C(=O)CCCOc2ccccc2)CC1,75*,-1,2,1,38,0
O=c1[nH]c(CN2CCN(Cc3ccccc3)CC2)nc2sc3c(c12)CCC3,5,4,-10,2,16,-1
CC1=CC(=C2C(=O)c3ccccc3C2=O)C=C(C)N1Cc1ccco1,18,-4,-6,34*,20,0
COc1ccccc1NC(=O)COc1ccc(CO)cc1Cl,-9,6,3,19*,16,0
CCCCOc1ccc(OCCCN2CCOCC2)cc1,5,0,-12,0,-8,5
Cc1ccc(N(CC(N)=O)C2SC(=O)N(C)C2=O)cc1 (stereo not drawn),-4,4,0,/,-15,/
CC(C)C(NC(=O)C1CCCCC1)C(=O)Nc1ccncc1 (stereo not drawn),-1,14,0,-1,4,76*
O=C(C1CC1)N1CCN(c2nc3ccccc3s2)CC1,25,3,-8,4,36,6
Cc1nc2c(sc3nc4c(cc32)COC(C)(C)C4)c(=O)n1CC(=O)NCc1ccco1,134*,-4,-15,/,101*,/
O=C(Nc1nc(-c2nc3ccccc3s2)cs1)C1CC1,29,3,-5,7,51*,4
Cc1cccc(-n2ncc3c(NCc4ccco4)ncnc32)c1,93*,6,-13,9,72*,11
Cn1c(SCc2ccc(C#N)cc2Cl)nc2ccccc21,37,5,-8,5,82*,2
O=C(Nc1ccc2c(c1)OCO2)c1ccc(COc2ccc3c(c2)CCC3)o1,61*,6,1,3,-13,-1
CCOC(=O)Cn1nnnc1CN(Cc1ccccc1)Cc1cc2cc(CC)ccc2[nH]c1=O,20,-4,-25,3,58*,1
COC(=O)c1ccccc1NC(=O)C1CC(=O)N(C2CCCCC2)C1 (stereo not drawn),1,6,-4,4,-12,4
COc1nc(C)ccc1-c1noc(-c2ccccn2)n1,22,-2,3,-5,61*,-3
O=C(CN1C(=O)CCC1=O)Nc1nc(-c2nc3ccccc3s2)cs1,106*,5,-23,3,87*,2
CCCn1c(=O)n(C)c(=O)c2c3oc(=O)c(NC(=O)c4ccc(F)cc4)cc3[nH]c21,9,9,-3,-7,-24,4
Nc1ccc(-n2c(N)c(C(=O)NCc3ccc4c(c3)OCO4)c3nc4ccccc4nc32)cc1,-32,0,-4,21*,20,3
O=C(CCCn1c(=O)[nH]c2cc(Cl)ccc2c1=O)NCC1CCCO1 (stereo not drawn),20,3,-12,23*,8,4
Cc1ccc(-c2csc3ncnc(Sc4nnc(CN5CCCCCC5=O)o4)c23)cc1,-71,8,3,11,-57,4
Cc1ccc(-c2cc(C(=O)NCC3CCCO3)no2)cc1 (stereo not drawn),21,1,-2,2,35,2
CC1=CC(C)=Nc2ccc(C)cc2N1,76*,9,-1,-4,58*,-2
COC(=O)c1cc(NCc2ccc3c(c2)OCO3)ccc1N1CCOCC1,-12,-7,1,-6,-8,-2
SMILES,SF1 activator,PKA kinase inh,MMP-13 inhibitor,JNK3 inh,RORA act,ROCK2 inh
CCCCCCOc1ccc(C(=O)n2cnc(N)n2)cc1,13,9,1,5,-4,6
Cc1nc(SCc2ccccc2C)n[nH]1,5,-3,9,-3,6,-8
CC(C)(C)c1ccc(-c2nc(C#N)c(NCc3ccncc3)o2)cc1,83*,5,-27,0,60*,1
Clc1ccc2nc(CSc3nc4ccccc4o3)cn2c1,50*,5,-16,-12,13,5
COc1ccc(-c2csc(NC(=O)C3CCCO3)n2)cc1 (stereo not drawn),64*,10,-5,0,17,4
CCc1nnc(NC(=O)CSc2nc3c(cc2C#N)CCCC3)s1,78*,12,-5,2,48,11
Cc1ccc(-c2nnc(-c3cccc(Br)c3)o2)cc1,40,-1,-4,-3,18,1
CCCCN1C(=O)/C(=C2\SC(N3CCCCC3)=NC2=O)c2ccccc21,36,-7,2,7,60*,-2
CCN(CC)c1ccc(NC(=O)c2ccc(Br)o2)cc1,39,8,2,-14,102*,2
CCOC(=O)c1sc(NCCNc2nc(C)c(C(=O)OCC)s2)nc1C,-6,5,-4,-4,21,2
CC(C)(C)c1ccccc1NC(=O)c1cccnc1,2,-1,-1,7,0,4
CCOc1ccc(OCc2ccc(C(=O)Nc3ccc(Cl)cn3)o2)cc1,11,11,5,-8,16,8
C[C@@H]1C[C@H](Nc2ccccc2)c2ccccc2N1C(=O)c1cccnc1,-6,6,-3,-4,-18,-4
COc1ccc2c(c1OC)C(=O)N1c3ccccc3COC21 (stereo not drawn),51*,4,1,-1,82*,-1
O=C(c1cc2ccccc2o1)c1nc2c(n1O)CCCCC2,44,0,5,-12,56*,1
COc1cccc(-c2cc(C(=O)N3CCCCCC3)no2)c1,-3,12,-1,6,-20,3
CCNC(=O)NC(=O)COC(=O)c1ccccc1SCC(=O)NC(=O)NCC,69*,6,-149,6,31,1
CN1CCN(S(=O)(=O)c2cccc(C(=O)Nc3sc4c(c3C(N)=O)CCCC4)c2)CC1,2,12,2,2,10,2
Cc1cccc(-n2ncc3c(NCc4ccccn4)ncnc32)c1,24,7,-22,3,29,5
CCOC(=O)N1CCN(C(=O)c2nc3ccccc3s2)CC1,32,0,4,-3,23,-12
Nc1nc2ccccc2n1CCOc1ccccc1Cl,-15,-1,1,-2,-12,0
Oc1ccccc1-c1cc(-c2ccccc2Cl)[nH]n1,20,6,4,11,-7,14
COc1cccc(-c2cc(C(=O)N3CCCCC3C)no2)c1 (stereo not drawn),86*,1,-6,4,50*,-2
CC(Sc1ccc2ccccc2n1)C(=O)O (stereo not drawn),3,7,1,39*,-1,9
COc1ccccc1CN1CC(C(=O)NCc2cccnc2)CC1=O (stereo not drawn),-9,2,-1,6,-12,4
